Results reported in ChEMBL document CHEMBL4602686, “A Meroisoprenoid, Heptenolides, and C-Benzylated Flavonoids from Sphaerocoryne gracilis ssp. gracilis” (J Nat Prod, 2020).
Calls of active or inactive are those of the source. The rule behind the calls is not given here.

Assays:
[1] = tested on: Plasmodium falciparum; experiment: Antimalarial activity against chloroquine-sensitive Plasmodium falciparum 3D7 assessed as reduction in parasite rowth incubated for 72 hrs by DAPI staining based fluorescence assay; type: functional, organism-based; conditions: 3D7, 72 h
[2] = tested on: Plasmodium falciparum; experiment: Antimalarial activity against chloroquine-resistant Plasmodium falciparum Dd2 assessed as reduction in parasite growth at 20 uM incubated for 72 hrs by DAPI saining based fluorescence assay; type: functional, organism-based
Procedure, shortened: (§1)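 P. falciparum Dd2 (chloroquine-resistant) growth read by high-content imaging. Isolates were screened at a single 40 μM concentration, and some were also given at 20 μM. Values are percentage growth inhibition, as the mean of at least two independent measurements.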

[3] = tested on: Plasmodium falciparum; experiment: Antimalarial activity against chloroquine-sensitive Plasmodium falciparum 3D7 assessed as reduction in parasite growth at 20 uM incubated for 72 hrs by DAPI staining based fluorescence assay; type: functional, organism-based
Procedure, shortened: (§2)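 Asexual P. falciparum 3D7 growth read by a high-content imaging assay. Each compound was tested at one concentration: 20 μM for line 1 and 40 μM for line 2. The value is percentage growth inhibition. The 20 μM values are the mean of at least two independent measurements.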

[4] = tested on: Plasmodium falciparum; experiment: Antimalarial activity against chloroquine-resistant Plasmodium falciparum Dd2 assessed as reduction in parasite growth at 40 uM incubated for 72 hrs by DAPI staining based fluorescence assay; type: functional, organism-based; procedure, shortened: as §1
[5] = tested on: Plasmodium falciparum; experiment: Antimalarial activity against chloroquine-sensitive Plasmodium falciparum 3D7 assessed as reduction in parasite growth at 40 uM incubated for 72 hrs by DAPI staining based fluorescence assay; type: functional, organism-based; procedure, shortened: as §2
[6] = tested on: Hepacivirus hominis; experiment: Inhibition of (CAG)33/FF/HCV/Ren.pA51 mRNA cap-dependent translation assessed as reduction in firefly level at […] after 60 mins by dual luciferase reporter gene assay
[7] = tested on: Hepacivirus hominis; experiment: Inhibition of (CAG)33/FF/HCV/Ren.pA51 mRNA cap-independent translation assessed as reduction in renilla level at […] after 60 mins by dual luciferase reporter gene assay
[8] = tested on: Plasmodium falciparum; experiment: Antimalarial activity against chloroquine-resistant Plasmodium falciparum Dd2 assessed as reduction in parasite growth incubated for 72 hrs by DAPI staining based fluorescence assay; type: functional, organism-based; conditions: Dd2, 72 h
[9] = Cytotoxicity against HEK293 cells assessed as growth inhibition at 40 uM relative to control; type: cell-based; conditions: human, read-out: GI
[10] = tested on: HEK293; experiment: Cytotoxicity against HEK293 cells; type: cell-based; conditions: Homo sapiens
[11] = tested on: Plasmodium falciparum 3D7; experiment: Selectivity ratio of IC50 for HEK293 cells to IC50 for antimalarial activity against Plasmodium falciparum 3D7; conditions: human, HEK293 cells versus Plasmodium falciparum 3D7

Row | SMILES | IC50 [1] | Activity [2] | Activity [3] | inhibition [6] | inhibition [7] | other results
1 | O=C1C=C/C(=C/[C@H](O)CO)O1 | 10.5 µM | – | – | – | – | –
2 | O=C1C[C@@H](c2ccccc2)Oc2c(Cc3ccccc3O)c(O)cc(O)c21 | – | Active | Active | – | – | –
3 | C[C@@](O)(COC(=O)/C=C/c1ccccc1)[C@H](O)COC(=O)c1ccccc1 | – | – | – | – | – | Activity [4]: inactive; Activity [5]: inactive
4 | O=c1cc(-c2ccccc2)oc2cc(O)cc(O)c12 | – | Active | Active | inactive | inactive | –
5 | O=C1C[C@@H](c2ccccc2)Oc2c(Cc3cccc(O)c3O)c(O)c(Cc3cccc(O)c3O)c(O)c21 | – | – | – | inactive | inactive | Activity [4]: inactive; Activity [5]: inactive
6 | CC(C)=CCC[C@@H](C)[C@H]1C[C@H](O)[C@@]2(C)C3=CC[C@H]4C(C)(C)[C@@H](O)CC[C@]4(C)C3=CC[C@]12C | – | – | – | – | – | Activity [4]: inactive; Activity [5]: inactive
7 | O=C1C[C@@H](c2ccccc2)Oc2cc(O)c(Cc3ccccc3O)c(O)c21 | – | Active | Active | – | – | –
8 | O=C1C[C@@H](c2ccccc2)Oc2cc(O)cc(O)c21 | – | – | – | – | – | Activity [4]: inactive; Activity [5]: inactive
9 | O=C1C[C@@H](c2ccccc2)Oc2c(Cc3ccccc3O)c(O)c(Cc3ccccc3O)c(O)c21 [DICHAMANETIN] | 9.3 µM | – | – | – | – | IC50 [8]: 6.7 µM; inhibition at 40 µM [9]: 75%
10 | COC(=O)/C=C/C(=O)C[C@H](O)COC(=O)c1ccccc1 | 1.4 µM | – | – | inactive | inactive | IC50 [8]: 4.1 µM; inhibition at 40 µM [9]: 100%
11 | O=C1C[C@@H](c2ccccc2)Oc2cc(O)c(Cc3cccc(O)c3O)c(O)c21 | – | Active | Active | inactive | inactive | –
12 | O=c1cc(-c2ccccc2)oc2c(Cc3cccc(O)c3O)c(O)cc(O)c12 | – | Active | Active | inactive | inactive | –
13 | O=C1C=C/C(=C/[C@H](O)COC(=O)c2ccccc2)O1 | 3.7 µM | – | – | inactive | inactive | –
14 | CC(=O)O[C@@H](/C=C1/C=CC(=O)O1)COC(=O)c1ccccc1 | 4.8 µM | – | – | – | – | IC50 [8]: 6.7 µM; IC50 [10]: 11.8 µM; selectivity ratio [11]: 3
